Data reported in ChEMBL document CHEMBL1124774, “Synthesis and biological activity of some derivatives of rifamycin P” (1990).
Values after ≈ are worked out from the molar mass of the structure shown.

Experiments:
[1] = tested on: Enterococcus faecalis; experiment: In vitro antibacterial activity of compound against Streptococcus faecalis ATCC 7080.; format: functional
In short: (§1)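 Twofold microdilution MIC in Iso-Sensitest broth over 128-0.0001 µg/mL. Inoculum was 10^4 cfu/mL, with incubation at 37 °C for 18-24 h.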

[2] = tested on: Pseudomonas aeruginosa; experiment: In vitro antibacterial activity of compound against Pseudomonas aeruginosa ATCC 10145; format: functional; in short: as §1
[3] = tested on: Klebsiella pneumoniae; experiment: In vitro antibacterial activity of compound against Klebsiella pneumoniae ISM; format: functional
[4] = tested on: Neisseria gonorrhoeae; experiment: In vitro antibacterial activity of compound against Neisseria gonorrhoeae ISM 68/126; format: functional
[5] = tested on: Streptococcus pyogenes; experiment: In vitro antibacterial activity of compound against Streptococcus pyogenes C 203 SKF 13400; format: functional
In short: (§2)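 Streptococcal MICs were run by twofold microdilution in Todd-Hewitt broth over 128-0.0001 µg/mL. Inoculum was 10^4 cfu/mL, with incubation at 37 °C for 18-24 h.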

[6] = tested on: Staphylococcus aureus; experiment: In vitro antibacterial activity of compound against Staphylococcus aureus Tour L 165; format: functional; in short: as §1
[7] = tested on: Proteus vulgaris; experiment: In vitro antibacterial activity of compound against Proteus vulgaris X19H ATCC 881; format: functional
[8] = tested on: Haemophilus influenzae; experiment: In vitro antibacterial activity of compound against Haemophilus influenzae ATCC 19418; format: functional
[9] = tested on: Staphylococcus epidermidis; experiment: In vitro antibacterial activity of compound against Staphylococcus epidermidis ATCC 12228; format: functional; in short: as §1
[10] = tested on: Streptococcus pneumoniae; experiment: In vitro antibacterial activity of compound against Streptococcus pneumoniae UC 41; format: functional; in short: as §2
[11] = tested on: Escherichia coli; experiment: In vitro antibacterial activity of compound against Escherichia coli SKF 12140; format: functional
[12] = tested on: Streptococcus pyogenes; experiment: Minimum inhibitory concentration of compound against Streptococcus pyogenus septicemia in the mouse; format: functional
[13] = tested on: Mycobacterium tuberculosis; experiment: In vitro antibacterial activity of compound against Mycobacterium tuberculosis H37Rv ATCC 9660; format: functional
[14] = tested on: Streptococcus pyogenes; experiment: Inhibitory concentration of compound against Streptococcus pyogenus septicemia in the mouse, administarted in OS route; format: functional
In short: (§3)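 Male and female CD1 mice (18-22 g) were infected ip with S. pyogenes C203, with the challenge set so untreated mice died within 48 h. Groups of five received a single treatment immediately after infection. ED50 was calculated from the percentage surviving at each dose on day 10.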

[15] = tested on: Mycobacterium avium; experiment: 50% inhibition of the 20 Mycobacterium (MAC) avium complex clinical isolates; format: functional
In short: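 Agar-dilution MICs, 2-fold dilutions over 128-0.0001 μg/mL, on Middlebrook 7H10 agar with 2% glycerol and 10% OADC. Organisms from Loevenstein-Jensen slants were grown in 7H9 broth with 0.5% Tween and 10% OADC, adjusted to McFarland no. 1, and spotted with a multipoint inoculator. Plates were sealed and incubated at 22, 30 or 37 °C for 4-20 days depending on strain.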

[16] = tested on: Mycobacterium avium; experiment: Minimum inhibitory concentration of compound against 20 Mycobacterium avium complex (MAC) clinical isolates
[17] = tested on: Mycobacterium avium; experiment: 90% inhibition of the 20 Mycobacterium avium complex (MAC) clinical isolates
[18] = tested on: Streptococcus pyogenes; experiment: Inhibitory concentration of compound against Streptococcus pyogenus septicemia in the mouse, administarted in subcutaneous route; format: functional; conditions: sc; in short: as §3

| SMILES | MIC [1] [µg/mL] | MIC [2] [µg/mL] | MIC [3] [µg/mL] | MIC [4] [µg/mL] | MIC [5] [µg/mL] | MIC [6] [µg/mL] | MIC [7] [µg/mL] | MIC [8] [µg/mL] | MIC [9] [µg/mL] | MIC [10] [µg/mL] | MIC [11] [µg/mL] | MIC [12] [µg/mL] | MIC [13] [µg/mL] | ED50 [14] [mg/kg] | MIC50 [15] [µg/mL] | MIC [16] [µg/mL] | MIC90 [17] [µg/mL] | ED50 [18] [mg/kg] |
| --- | --- | --- | --- | --- | --- | --- | --- | --- | --- | --- | --- | --- | --- | --- | --- | --- | --- | --- |
| COC1/C=C/OC2(C)Oc3c(C)c(O)c4c(O)c(c5sc(N6CCNCC6)nc5c4c3C2=O)NC(=O)/C(C)=C\C=C\C(C)C(O)C(C)C(O)C(C)C(OC(C)=O)C1C (stereo unspecified) | 2 (≈ 2.43 µM) | 8 (≈ 9.72 µM) | 16 (≈ 19.4 µM) | 0.125 (≈ 0.152 µM) | 0.125 (≈ 0.152 µM) | 0.125 (≈ 0.152 µM) | 8 (≈ 9.72 µM) | 0.25 (≈ 0.304 µM) | 0.063 (≈ 0.0766 µM) | 0.063 (≈ 0.0766 µM) | 8 (≈ 9.72 µM) | – | – | – | – | – | – | – |
| CCNc1nc2c(s1)c1c(O)c3c(O)c(C)c4c(c32)C(=O)C(C)(O/C=C/C(OC)C(C)C(OC(C)=O)C(C)C(O)C(C)C(O)C(C)/C=C/C=C(/C)C(=O)N1)O4 (stereo unspecified) | 1 (≈ 1.28 µM) | 4 (≈ 5.12 µM) | 32 (≈ 40.9 µM) | 0.125 (≈ 0.16 µM) | 0.063 (≈ 0.0806 µM) | 0.063 (≈ 0.0806 µM) | 8 (≈ 10.2 µM) | 0.125 (≈ 0.16 µM) | 0.032 (≈ 0.0409 µM) | 0.063 (≈ 0.0806 µM) | 16 (≈ 20.5 µM) | 0.063 (≈ 0.0806 µM) | 0.125 (≈ 0.16 µM) | > 4 | 32 (≈ 40.9 µM) | 8 (≈ 10.2 µM) | 64 (≈ 81.8 µM) | – |
| COC1/C=C/OC2(C)Oc3c(C)c(O)c4c(O)c(c5sc(N6CCN(Cc7ccccc7)CC6)nc5c4c3C2=O)NC(=O)/C(C)=C\C=C\C(C)C(O)C(C)C(O)C(C)C(OC(C)=O)C1C (stereo unspecified) | 1 (≈ 1.1 µM) | 16 (≈ 17.5 µM) | 64 (≈ 70.1 µM) | 0.125 (≈ 0.137 µM) | 0.063 (≈ 0.069 µM) | 0.008 (≈ 0.00876 µM) | 32 (≈ 35 µM) | 0.125 (≈ 0.137 µM) | 0.063 (≈ 0.069 µM) | 0.063 (≈ 0.069 µM) | 32 (≈ 35 µM) | – | 0.125 (≈ 0.137 µM) | – | – | – | – | – |
| COC1/C=C/OC2(C)Oc3c(C)c(O)c4c(O)c(c5sc(N6CCOCC6)nc5c4c3C2=O)NC(=O)/C(C)=C\C=C\C(C)C(O)C(C)C(O)C(C)C(OC(C)=O)C1C (stereo unspecified) | 1 (≈ 1.21 µM) | 16 (≈ 19.4 µM) | 32 (≈ 38.8 µM) | 0.125 (≈ 0.152 µM) | 0.032 (≈ 0.0388 µM) | 0.002 (≈ 0.00243 µM) | 8 (≈ 9.71 µM) | 0.5 (≈ 0.607 µM) | 0.063 (≈ 0.0765 µM) | 0.016 (≈ 0.0194 µM) | 16 (≈ 19.4 µM) | – | 2 (≈ 2.43 µM) | – | 32 (≈ 38.8 µM) | > 16 | 128 (≈ 155 µM) | – |
| COC1/C=C/OC2(C)Oc3c(C)c(O)c4c(O)c(c5sc(N6CCN(c7ccc(Cl)cc7)CC6)nc5c4c3C2=O)NC(=O)/C(C)=C\C=C\C(C)C(O)C(C)C(O)C(C)C(OC(C)=O)C1C (stereo unspecified) | 4 (≈ 4.28 µM) | 128 (≈ 137 µM) | > 128 | 0.25 (≈ 0.268 µM) | 0.125 (≈ 0.134 µM) | 0.063 (≈ 0.0675 µM) | 64 (≈ 68.6 µM) | 0.125 (≈ 0.134 µM) | 0.063 (≈ 0.0675 µM) | 0.063 (≈ 0.0675 µM) | 8 (≈ 8.57 µM) | – | 1 (≈ 1.07 µM) | – | – | – | – | – |
| COC1/C=C/OC2(C)Oc3c(C)c(O)c4c(O)c(c5sc(N6CCN(c7ccccc7)CC6)nc5c4c3C2=O)NC(=O)/C(C)=C\C=C\C(C)C(O)C(C)C(O)C(C)C(OC(C)=O)C1C (stereo unspecified) | 1 (≈ 1.11 µM) | 8 (≈ 8.9 µM) | > 128 | 0.125 (≈ 0.139 µM) | 0.032 (≈ 0.0356 µM) | 0.008 (≈ 0.0089 µM) | 16 (≈ 17.8 µM) | 0.125 (≈ 0.139 µM) | 0.032 (≈ 0.0356 µM) | 0.004 (≈ 0.00445 µM) | 4 (≈ 4.45 µM) | – | 1 (≈ 1.11 µM) | – | – | – | – | – |
| CCCCNc1nc2c(s1)c1c(O)c3c(O)c(C)c4c(c32)C(=O)C(C)(O/C=C/C(OC)C(C)C(OC(C)=O)C(C)C(O)C(C)C(O)C(C)/C=C/C=C(/C)C(=O)N1)O4 (stereo unspecified) | 1 (≈ 1.23 µM) | 8 (≈ 9.88 µM) | 64 (≈ 79 µM) | 0.125 (≈ 0.154 µM) | 0.063 (≈ 0.0778 µM) | 0.032 (≈ 0.0395 µM) | 16 (≈ 19.8 µM) | 0.125 (≈ 0.154 µM) | 0.016 (≈ 0.0198 µM) | 0.063 (≈ 0.0778 µM) | 16 (≈ 19.8 µM) | 0.063 (≈ 0.0778 µM) | – | > 10 | 32 (≈ 39.5 µM) | 2 (≈ 2.47 µM) | 64 (≈ 79 µM) | 6.6 |
| COC1/C=C/OC2(C)Oc3c(C)c(O)c4c(O)c(c5sc(N6CCN(C)CC6)nc5c4c3C2=O)NC(=O)/C(C)=C\C=C\C(C)C(O)C(C)C(O)C(C)C(OC(C)=O)C1C (stereo unspecified) | 0.032 (≈ 0.0382 µM) | 8 (≈ 9.56 µM) | 16 (≈ 19.1 µM) | 16 (≈ 19.1 µM) | 0.032 (≈ 0.0382 µM) | 0.004 (≈ 0.00478 µM) | 32 (≈ 38.2 µM) | 0.5 (≈ 0.597 µM) | 0.063 (≈ 0.0753 µM) | 0.125 (≈ 0.149 µM) | 2 (≈ 2.39 µM) | – | 2 (≈ 2.39 µM) | – | 64 (≈ 76.5 µM) | 16 (≈ 19.1 µM) | 64 (≈ 76.5 µM) | – |
